Assay results reported in ChEMBL document CHEMBL4118106 (J Med Chem, 2018).
The source made the active and inactive calls. The calls are words filed in the database; no cut-off is given here. Where a SMILES comes first, the peptide text is derived from it. Bridges are numbered along the chain shown (N, C = ends). [ ]: non-standard residue; d: D form. S5 = C=CCCC[C@](C)(N)C(=O)O; Nle = CCCC[C@H](N)C(=O)O

Columns and labels:
[1] = Inhibition of EGFP-fused MERS-CoV spike protein mediated cell-cell fusion between viral protein expressing human 293T cells and human HuH7 target cells after 4 hrs by inverted fluorescence microscopic analysis; set-up: species or system Middle East respiratory syndrome-related coronavirus
In short: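 Huh-7 target cells expressing DPP4 were seeded at 5 × 10^4/well and kept at 37 °C for 5 h. Inhibitors were added, then 293T effector cells co-expressing S protein and EGFP (1 × 10^4/well); 293T/EGFP-only cells served as negative control. After 4 h coculture at 37 °C, fused and unfused cells were counted by fluorescence microscopy.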

[2] = Binding affinity to NHR peptide HR1P in pH 7.2 phosphate buffer assessed as thermal unfolding transition at 50 uM after 30 mins by CD spectroscopic method
In short: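 Equimolar HR1P/peptide mixtures, 50 µM final in 50 mM PBS pH 7.2, were preincubated at 25 °C for 30 min. Thermal denaturation was followed by CD at 222 nm over a 10–90 °C gradient at 2 °C/min.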

[3] = (§1) Inhibition of MERS-CoV spike protein mediated cell-cell fusion between viral protein expressing human 293T cells and human HuH7 target cells assessed as decrease in pseudovirus infection preincubated with virus for 1 hr followed by HuH7 cells addition measured after 48 hrs by luciferase reporter gene assay; set-up: species or system Middle East respiratory syndrome-related coronavirus
In short: (§2)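 Graded peptide concentrations were preincubated with luciferase-reporter pseudovirus bearing MERS-CoV S for 1 h at room temperature. The mixture was added to Huh-7 or Calu-3 cells, with medium refreshed at 12 h. After a further 48 h at 37 °C, luciferase was read. Values are from three independent experiments, mean ± SD.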

[4] = Cytotoxicity against human HuH7 cells after 48 hrs by CCK-8 assay; type: cell-based, Huh-7
In short: (§3)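 Cells (1 × 10^5 per well) were preincubated at 37 °C for 12 h, then given graded peptide concentrations. After 48 h at 37 °C, CCK-8 was added and absorbance at 450 nm was read 2 h later.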

[5] = as §1, with “human Calu3” for “human HuH7”; set-up: species or system Middle East respiratory syndrome-related coronavirus; in short: as §2
Calu-3 = assay: Cytotoxicity against human Calu3 cells at 100 uM after 48 hrs by CCK-8 assay; type: cell-based; conditions: calu-3, 48 h; in short: as §3
[6] = Binding affinity to NHR peptide HR1P in pH 7.2 phosphate buffer assessed as formation of alpha-helical complex at 50 uM after 30 mins by CD spectroscopic method
In short: (§4)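 Peptides were at 50 µM final in 50 mM PBS, pH 7.2. Equimolar HR1P/peptide mixtures were incubated at 25 °C for 30 min before CD scanning. α-Helicity was taken from [θ]222, where -33,000 deg cm2/dmol = 100% helix.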

[7] = Binding affinity to NHR peptide HR1P in pH 7.2 phosphate buffer at 200 uM after 30 mins by N-PAGE analysis
In short: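 Stapled peptide and HR1P, each 200 µM (in 50 mM PBS or ddH2O), were incubated together at 25 °C for 30 min. Samples in Tris-glycine native sample buffer were run on an 18% Tris-glycine gel (pH 8.3 buffer) at 120 V for 3 h at room temperature and stained with Coomassie blue R250.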

[8] = Binding affinity to NHR peptide HR1P in pH 7.2 phosphate buffer at 250 uM after 30 mins by sedimentation velocity analysis
In short: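 HR1P/peptide mixtures at 250 µM in 50 mM PBS were incubated at 25 °C for 30 min. After an initial scan at 3000 rpm for 10 min, sedimentation velocity was run at 60,000 rpm, 280 nm, 20 °C, for 7 h. Weight-averaged molecular weights were obtained by fitting.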

[9] = Binding affinity to NHR peptide HR1P in pH 7.2 phosphate buffer at 50 uM after 30 mins by CD spectroscopic method; in short: as §4
[10] = Middle East respiratory syndrome-related coronavirus

SMILES | EC50 [1] [µM] | Tm [2] [°C] | CC50 at 48 h [4] [µM] | Activity [9] | also measured
CSCC[C@H](NC(=O)[C@H](CCC(=O)O)NC(=O)[C@H](Cc1ccc(O)cc1)NC(=O)[C@@H](NC(=O)[C@H](CC(C)C)NC(=O)[C@H](CC(=O)O)NC(=O)[C@H](CC(C)C)NC(C)=O)[C@@H](C)O)C(=O)N[C@@H](CC(C)C)C(=O)N[C@@H](CO)C(=O)N[C@@H](CC(C)C)C(=O)N[C@@H](CCC(N)=O)C(=O)N[C@@H](CCC(N)=O)C(=O)N[C@H](C(=O)N[C@H](C(=O)N[C@@]1(C)CCC/C=C/CCC[C@@](C)(C(=O)N[C@@H](CO)C(=O)N[C@@H](Cc2ccc(O)cc2)C(N)=O)NC(=O)[C@H](CC(N)=O)NC(=O)[C@H](CC(C)C)NC(=O)[C@H](C)NC1=O)C(C)C)C(C)C | 14.1 | 56.6 to 66.6 |  |  | 
CSCC[C@H](NC(=O)[C@H](CCC(=O)O)NC(=O)[C@H](Cc1ccc(O)cc1)NC(=O)[C@@H](NC(=O)[C@H](CC(C)C)NC(=O)[C@H](CC(=O)O)NC(=O)[C@H](CC(C)C)NC(C)=O)[C@@H](C)O)C(=O)N[C@@H](CC(C)C)C(=O)N[C@@H](CO)C(=O)N[C@@H](CC(C)C)C(=O)N[C@@H](CCC(N)=O)C(=O)N[C@@]1(C)CCC/C=C\CCC[C@@](C)(C(=O)N[C@@H](CC(C)C)C(=O)N[C@@H](CC(N)=O)C(=O)N[C@@H](CCC(=O)O)C(=O)N[C@@H](CO)C(=O)N[C@@H](Cc2ccc(O)cc2)C(N)=O)NC(=O)[C@H](CCCCN)NC(=O)[C@H](C(C)C)NC(=O)[C@H](C(C)C)NC1=O (Ac-LDLTYEMLSLQ[S5]VVK[S5]LNESY-NH2; staple (Z) 12-16) | 0.26 | 71.1 | > 100 |  | EC50 [3, 10]: 3.03 µM; EC50 [5, 10]: 2.21 µM; Activity (Calu-3): Non-Toxic; Activity [6]: 35.5%; Activity [7]: Active; Activity [8]: Active
CSCC[C@H](NC(=O)[C@H](CCC(=O)O)NC(=O)[C@H](Cc1ccc(O)cc1)NC(=O)[C@@H](NC(=O)[C@H](CC(C)C)NC(=O)[C@H](CC(=O)O)NC(=O)[C@H](CC(C)C)NC(C)=O)[C@@H](C)O)C(=O)N[C@@]1(C)CCC/C=C\CCC[C@@](C)(C(=O)N[C@H](C(=O)N[C@H](C(=O)N[C@@H](CCCCN)C(=O)N[C@@H](C)C(=O)N[C@@H](CC(C)C)C(=O)N[C@@H](CC(N)=O)C(=O)N[C@@H](CCC(=O)O)C(=O)N[C@@H](CO)C(=O)N[C@@H](Cc2ccc(O)cc2)C(N)=O)C(C)C)C(C)C)NC(=O)[C@H](CCC(N)=O)NC(=O)[C@H](CC(C)C)NC(=O)[C@H](CO)NC1=O (Ac-LDLTYEM[S5]SLQ[S5]VVKALNESY-NH2; staple (Z) 8-12) | 10.7 | 56.6 to 66.6 |  |  | 
CSCC[C@H](NC(=O)[C@H](CCC(=O)O)NC(=O)[C@]1(C)CCC/C=C\CCC[C@](C)(NC(C)=O)C(=O)N[C@@H](CC(=O)O)C(=O)N[C@@H](CC(C)C)C(=O)N[C@@H]([C@@H](C)O)C(=O)N1)C(=O)N[C@@H](CC(C)C)C(=O)N[C@@H](CO)C(=O)N[C@@H](CC(C)C)C(=O)N[C@@H](CCC(N)=O)C(=O)N[C@@H](CCC(N)=O)C(=O)N[C@H](C(=O)N[C@H](C(=O)N[C@@H](CCCCN)C(=O)N[C@@H](C)C(=O)N[C@@H](CC(C)C)C(=O)N[C@@H](CC(N)=O)C(=O)N[C@@H](CCC(=O)O)C(=O)N[C@@H](CO)C(=O)N[C@@H](Cc1ccc(O)cc1)C(N)=O)C(C)C)C(C)C | > 50 |  |  | inactive | 
CSCC[C@@H]1NC(=O)[C@H](CCC(=O)O)NC(=O)[C@H](Cc2ccc(O)cc2)NC(=O)[C@@](C)(NC(=O)[C@H](CC(C)C)NC(=O)[C@H](CC(=O)O)NC(=O)[C@H](CC(C)C)NC(C)=O)CCC/C=C\CCC[C@@](C)(C(=O)N[C@@H](CO)C(=O)N[C@@H](CC(C)C)C(=O)N[C@@H](CCC(N)=O)C(=O)N[C@@H](CCC(N)=O)C(=O)N[C@H](C(=O)N[C@H](C(=O)N[C@@H](CCCCN)C(=O)N[C@@H](C)C(=O)N[C@@H](CC(C)C)C(=O)N[C@@H](CC(N)=O)C(=O)N[C@@H](CCC(=O)O)C(=O)N[C@@H](CO)C(=O)N[C@@H](Cc2ccc(O)cc2)C(N)=O)C(C)C)C(C)C)NC1=O | > 50 |  |  | inactive | 
CSCC[C@H](NC(=O)[C@H](CCC(=O)O)NC(=O)[C@H](Cc1ccc(O)cc1)NC(=O)[C@@H](NC(=O)[C@H](CC(C)C)NC(=O)[C@H](CC(=O)O)NC(=O)[C@H](CC(C)C)NC(C)=O)[C@@H](C)O)C(=O)N[C@@H](CC(C)C)C(=O)N[C@@]1(C)CCC/C=C/CCC[C@@](C)(C(=O)N[C@H](C(=O)N[C@@H](CCCCN)C(=O)N[C@@H](C)C(=O)N[C@@H](CC(C)C)C(=O)N[C@@H](CC(N)=O)C(=O)N[C@@H](CCC(=O)O)C(=O)N[C@@H](CO)C(=O)N[C@@H](Cc2ccc(O)cc2)C(N)=O)C(C)C)NC(=O)[C@H](CCC(N)=O)NC(=O)[C@H](CCC(N)=O)NC(=O)[C@H](CC(C)C)NC1=O (Ac-LDLTYEML[S5]LQQ[S5]VKALNESY-NH2; staple (E) 9-13) | > 50 |  |  | inactive | 
CC[C@H](C)[C@H](NC(=O)[C@H](Cc1ccc(O)cc1)NC(=O)[C@H](CO)NC(=O)[C@H](CCC(=O)O)NC(=O)[C@H](CCC(=O)O)NC(=O)[C@H](CC(C)C)NC(=O)[C@H](CCCCN)NC(=O)[C@H](CCCCN)NC(=O)[C@@H](NC(=O)[C@@H](NC(=O)[C@H](CCC(=O)O)NC(=O)[C@H](CCC(=O)O)NC(=O)[C@H](CC(C)C)NC(=O)[C@H](CCCCN)NC(=O)[C@H](CCCCN)NC(=O)[C@H](CCSC)NC(=O)[C@H](CCC(=O)O)NC(=O)[C@H](Cc1ccc(O)cc1)NC(=O)[C@H](CCC(=O)O)NC(=O)[C@H](CC(C)C)NC(=O)[C@H](CC(=O)O)NC(=O)[C@H](CC(C)C)NC(=O)[C@H](CC(C)C)NC(=O)[C@@H](NC(=O)[C@@H](NC(=O)[C@H](CC(N)=O)NC(=O)[C@@H](NC(=O)[C@H](CCC(N)=O)NC(=O)[C@@H](NC(=O)[C@H](CC(C)C)NC(=O)[C@H](CO)NC(C)=O)[C@@H](C)O)[C@@H](C)CC)[C@@H](C)O)[C@@H](C)O)C(C)C)C(C)C)C(=O)N[C@@H](CC(=O)O)C(=O)N[C@@H](CC(C)C)C(=O)N[C@@H](CCCCN)C(=O)N[C@@H](CCC(=O)O)C(=O)N[C@@H](CC(C)C)C(N)=O | 0.75 |  | > 100 |  | EC50 [3, 10]: 1.07 µM
CCCC[C@H](NC(=O)[C@H](CCC(=O)O)NC(=O)[C@H](Cc1ccc(O)cc1)NC(=O)[C@@H](NC(=O)[C@H](CC(C)C)NC(=O)[C@H](CC(=O)O)NC(=O)[C@H](CC(C)C)NC(C)=O)[C@@H](C)O)C(=O)N[C@@H](CC(C)C)C(=O)N[C@@H](CO)C(=O)N[C@@H](CC(C)C)C(=O)N[C@@H](CCC(N)=O)C(=O)N[C@@]1(C)CCC/C=C\CCC[C@@](C)(C(=O)N[C@@H](CC(C)C)C(=O)N[C@@H](CC(N)=O)C(=O)N[C@@H](CCC(=O)O)C(=O)N[C@@H](CO)C(=O)N[C@@H](Cc2ccccc2)C(N)=O)NC(=O)[C@H](CCCCN)NC(=O)[C@H](C(C)C)NC(=O)[C@H](C(C)C)NC1=O (Ac-LDLTYE[Nle]LSLQ[S5]VVK[S5]LNESF-NH2; staple (Z) 12-16) | 3.89 |  |  |  | 
CSCC[C@@H]1NC(=O)[C@H](CCC(=O)O)NC(=O)[C@@](C)(NC(=O)[C@@H](NC(=O)[C@H](CC(C)C)NC(=O)[C@H](CC(=O)O)NC(=O)[C@H](CC(C)C)NC(C)=O)[C@@H](C)O)CCC/C=C\CCC[C@@](C)(C(=O)N[C@@H](CC(C)C)C(=O)N[C@@H](CCC(N)=O)C(=O)N[C@@H](CCC(N)=O)C(=O)N[C@H](C(=O)N[C@H](C(=O)N[C@@H](CCCCN)C(=O)N[C@@H](C)C(=O)N[C@@H](CC(C)C)C(=O)N[C@@H](CC(N)=O)C(=O)N[C@@H](CCC(=O)O)C(=O)N[C@@H](CO)C(=O)N[C@@H](Cc2ccc(O)cc2)C(N)=O)C(C)C)C(C)C)NC(=O)[C@H](CC(C)C)NC1=O | 7.14 | 56.6 to 66.6 |  |  | 
CCCC[C@H](NC(=O)[C@H](CCC(=O)O)NC(=O)[C@H](Cc1ccc(O)cc1)NC(=O)[C@@H](NC(=O)[C@H](CC(C)C)NC(=O)[C@H](CC(=O)O)NC(=O)[C@H](CC(C)C)NC(C)=O)[C@@H](C)O)C(=O)N[C@@H](CC(C)C)C(=O)N[C@@H](CO)C(=O)N[C@@H](CC(C)C)C(=O)N[C@@H](CCC(N)=O)C(=O)N[C@@]1(C)CCC/C=C\CCC[C@@](C)(C(=O)N[C@@H](CC(C)C)C(=O)N[C@@H](CC(N)=O)C(=O)N[C@@H](CCC(=O)O)C(=O)N[C@@H](CO)C(=O)N[C@@H](Cc2ccc(O)cc2)C(N)=O)NC(=O)[C@H](CCCCN)NC(=O)[C@H](C(C)C)NC(=O)[C@H](C(C)C)NC1=O (Ac-LDLTYE[Nle]LSLQ[S5]VVK[S5]LNESY-NH2; staple (Z) 12-16) | 0.63 |  | > 100 |  | EC50 [3]: 2.8 µM; EC50 [5]: 2.57 µM; Activity (Calu-3): Non-Toxic
